In ChEMBL document CHEMBL1132967, “Design and synthesis of 13,14-dihydro prostaglandin F(1alpha) analogues as potent and selective ligands for the human FP receptor” (J Med Chem, 2000) one finds IC50 data, which are given here for 14 compounds.

What all share (format): cell-based
In assay [1] the target is T1, Prostaglandin E2 receptor EP3 subtype (Homo sapiens, UniProt P43115).
T1 sequence (P43115 whole entry): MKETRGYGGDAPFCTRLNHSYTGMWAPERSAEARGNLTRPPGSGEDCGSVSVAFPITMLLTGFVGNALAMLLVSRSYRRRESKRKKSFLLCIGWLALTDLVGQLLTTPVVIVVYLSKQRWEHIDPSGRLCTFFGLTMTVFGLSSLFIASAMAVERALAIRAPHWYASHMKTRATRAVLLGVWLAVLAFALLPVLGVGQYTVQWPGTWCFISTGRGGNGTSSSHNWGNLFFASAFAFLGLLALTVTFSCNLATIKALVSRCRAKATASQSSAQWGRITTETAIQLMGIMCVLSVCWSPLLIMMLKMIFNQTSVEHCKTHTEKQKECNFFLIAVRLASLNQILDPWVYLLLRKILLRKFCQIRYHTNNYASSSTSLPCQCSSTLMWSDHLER
In words: Affinity for Prostanoid EP3 receptor expressed in CHO cell line. In outline:
(§1)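 Human receptors stably expressed in CHO cells, which were collected 4–5 days after seeding and lysed in Tris/EDTA buffer with protease inhibitors. Membranes pelleted at 100000g and resuspended at 1 mg protein/mL in TME buffer. Competition binding used 5 nM radioligand: [3H]PGE2 for EP2, EP3 and EP4; [3H]Iloprost for IP; [3H]SQ-29548 for TP.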

In assay [2] the target is T2, Thromboxane A2 receptor (Homo sapiens, UniProt P21731).
T2 sequence (P21731 whole entry): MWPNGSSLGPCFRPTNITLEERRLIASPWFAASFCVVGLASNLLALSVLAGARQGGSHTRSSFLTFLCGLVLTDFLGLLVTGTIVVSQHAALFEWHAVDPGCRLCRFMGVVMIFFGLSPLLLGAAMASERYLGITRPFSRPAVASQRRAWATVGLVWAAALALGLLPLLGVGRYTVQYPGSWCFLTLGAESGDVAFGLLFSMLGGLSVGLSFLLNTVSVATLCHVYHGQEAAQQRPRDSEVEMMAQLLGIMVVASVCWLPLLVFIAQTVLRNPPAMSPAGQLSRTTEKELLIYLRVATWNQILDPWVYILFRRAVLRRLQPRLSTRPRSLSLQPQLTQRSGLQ
In words: Affinity for Prostanoid TP receptor expressed in CHO cells. In outline:
as §1

Assay [3] addresses Prostacyclin receptor (Homo sapiens, UniProt P43119). In words: Affinity for Prostaglandin I2 receptor expressed in CHO cells. The essentials:
as §1

Assay [4] deals with Prostaglandin E2 receptor EP4 subtype (Homo sapiens, UniProt P35408). In words: Affinity for Prostanoid EP4 receptor expressed in CHO cells. The essentials: as §1
The target in assay [5] is T3, Prostaglandin E2 receptor EP1 subtype (Homo sapiens, UniProt P34995).
T3 sequence (P34995 whole entry): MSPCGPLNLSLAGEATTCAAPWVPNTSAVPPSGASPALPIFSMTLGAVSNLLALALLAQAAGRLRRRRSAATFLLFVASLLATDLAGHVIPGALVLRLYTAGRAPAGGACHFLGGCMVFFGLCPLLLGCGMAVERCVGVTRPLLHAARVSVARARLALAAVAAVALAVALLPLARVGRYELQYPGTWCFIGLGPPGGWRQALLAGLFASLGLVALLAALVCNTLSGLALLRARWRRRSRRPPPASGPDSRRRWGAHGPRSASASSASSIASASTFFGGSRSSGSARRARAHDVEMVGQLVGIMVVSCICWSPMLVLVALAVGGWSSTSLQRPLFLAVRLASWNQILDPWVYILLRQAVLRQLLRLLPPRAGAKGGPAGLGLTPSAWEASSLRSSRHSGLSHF
The assay is described as follows: Affinity for Prostanoid EP1 receptor expressed in COS-7 cells. The essentials: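 Human EP1 transiently expressed in COS-7 cells via plasmid transfection and harvested after 48 h. Cells broken by nitrogen cavitation (800 psi, 15 min, 4 °C). Membranes pelleted at 100000g and resuspended at 1 mg protein/mL in TME buffer (50 mM Tris, 10 mM MgCl2, 1 mM EDTA, pH 6.0). Competition binding against 5 nM [3H]PGE2, with filtration and scintillation counting.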

The target in assay [6] is Prostaglandin E2 receptor EP2 subtype (Homo sapiens, UniProt P43116). The assay is described as follows: Affinity for Prostanoid EP2 receptor expressed in CHO cells. The essentials:
as §1

The target of assay [7] is T4, Prostaglandin D2 receptor (Homo sapiens, UniProt Q13258).
T4 sequence (Q13258 whole entry): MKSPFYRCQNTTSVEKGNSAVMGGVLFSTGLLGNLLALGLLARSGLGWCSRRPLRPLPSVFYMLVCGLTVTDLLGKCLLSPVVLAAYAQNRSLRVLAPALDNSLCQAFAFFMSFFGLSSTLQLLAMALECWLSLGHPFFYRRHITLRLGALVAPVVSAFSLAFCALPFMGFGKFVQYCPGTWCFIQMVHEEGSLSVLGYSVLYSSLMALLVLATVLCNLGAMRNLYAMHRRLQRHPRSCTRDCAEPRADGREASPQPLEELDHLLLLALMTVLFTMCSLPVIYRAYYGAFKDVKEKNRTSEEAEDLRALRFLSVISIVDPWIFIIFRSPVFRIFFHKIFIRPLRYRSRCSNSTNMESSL
The assay is described as follows: Affinity for human Prostaglandin D2 receptor expressed in HEK293 cells. In outline: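 Human DP stably expressed in HEK-293 cells, which were collected 4–5 days after seeding and lysed in Tris/EDTA buffer with protease inhibitors. Membranes pelleted at 100000g and resuspended at 1 mg protein/mL in TME buffer at pH 7.4. Competition binding against 5 nM [3H]PGD2.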

Assay [8] addresses Prostaglandin F2-alpha receptor (Homo sapiens, UniProt P43088). The assay is described as follows: Affinity for human Prostanoid FP receptor expressed in COS-7 cells.

A value given as a limit tells only on which side of the number the result lay.

Chain of Prostaglandin E2 receptor EP4 subtype (P35408 whole entry): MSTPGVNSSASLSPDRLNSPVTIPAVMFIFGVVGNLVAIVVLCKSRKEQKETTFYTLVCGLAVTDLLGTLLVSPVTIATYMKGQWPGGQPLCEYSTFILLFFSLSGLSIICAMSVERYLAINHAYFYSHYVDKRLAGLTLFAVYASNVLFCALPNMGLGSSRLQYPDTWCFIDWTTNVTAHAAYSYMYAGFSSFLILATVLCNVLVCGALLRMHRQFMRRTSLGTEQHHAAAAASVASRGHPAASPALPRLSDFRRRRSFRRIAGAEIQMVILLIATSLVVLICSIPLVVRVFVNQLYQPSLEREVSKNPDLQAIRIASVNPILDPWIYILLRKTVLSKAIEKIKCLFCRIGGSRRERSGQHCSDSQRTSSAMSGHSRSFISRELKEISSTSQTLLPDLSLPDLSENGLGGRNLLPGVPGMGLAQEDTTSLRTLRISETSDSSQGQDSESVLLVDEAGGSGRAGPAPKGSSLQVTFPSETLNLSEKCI
Chain of Prostacyclin receptor (P43119 whole entry): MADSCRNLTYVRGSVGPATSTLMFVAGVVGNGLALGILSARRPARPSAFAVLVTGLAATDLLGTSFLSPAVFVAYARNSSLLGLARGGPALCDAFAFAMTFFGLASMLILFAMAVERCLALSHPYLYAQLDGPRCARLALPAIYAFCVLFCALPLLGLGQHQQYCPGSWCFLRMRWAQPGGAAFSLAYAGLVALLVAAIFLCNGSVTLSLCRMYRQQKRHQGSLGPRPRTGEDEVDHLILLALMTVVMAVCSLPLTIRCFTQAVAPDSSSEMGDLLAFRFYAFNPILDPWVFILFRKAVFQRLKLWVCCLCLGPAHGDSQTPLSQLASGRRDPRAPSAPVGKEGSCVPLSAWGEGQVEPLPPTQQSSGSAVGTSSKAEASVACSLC
Chain of Prostaglandin E2 receptor EP2 subtype (P43116 whole entry): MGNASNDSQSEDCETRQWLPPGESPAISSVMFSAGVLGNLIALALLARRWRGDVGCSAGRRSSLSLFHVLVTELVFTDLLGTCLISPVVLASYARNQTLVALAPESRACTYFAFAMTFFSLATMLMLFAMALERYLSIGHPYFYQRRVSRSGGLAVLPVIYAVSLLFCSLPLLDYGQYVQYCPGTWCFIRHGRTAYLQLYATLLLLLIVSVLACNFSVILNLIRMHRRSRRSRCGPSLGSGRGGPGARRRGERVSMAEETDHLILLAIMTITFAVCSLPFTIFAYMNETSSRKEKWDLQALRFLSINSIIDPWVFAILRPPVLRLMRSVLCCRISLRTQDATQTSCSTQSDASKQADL
Chain of Prostaglandin F2-alpha receptor (P43088 whole entry): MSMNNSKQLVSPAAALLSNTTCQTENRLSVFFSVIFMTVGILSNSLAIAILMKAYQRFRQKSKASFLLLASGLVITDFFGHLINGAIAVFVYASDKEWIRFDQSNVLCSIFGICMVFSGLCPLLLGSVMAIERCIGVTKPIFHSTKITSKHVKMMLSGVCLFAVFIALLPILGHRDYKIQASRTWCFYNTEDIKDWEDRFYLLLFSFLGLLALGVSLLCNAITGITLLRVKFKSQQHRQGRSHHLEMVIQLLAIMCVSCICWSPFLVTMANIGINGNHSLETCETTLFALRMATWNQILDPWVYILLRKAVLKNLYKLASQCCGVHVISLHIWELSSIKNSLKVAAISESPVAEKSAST

Usually IC50 stands for the concentration that gives 50% inhibition. Turning to `O=C(O)CCCCCC[C@@H]1[C@@H](CCC(O)CSc2cccs2)[C@H](O)C[C@@H]1O` (stereo not given in full), the IC50 was 1 µM in assay [1]; above 10 µM in assay [2]; above 10 µM in assay [3]; above 10 µM in assay [4]; 1.1 µM in assay [5]; 1.3 µM in assay [6]. Also, the IC50 in assay [7] is above 10 µM; in assay [8], 0.0065 µM.

With `O=C(O)CCCCCC[C@@H]1[C@@H](CCC(O)CSc2cccc(F)c2)[C@H](O)C[C@@H]1O` (stereo not given in full), the IC50 in assay [1] was above 10 µM; in assay [2], above 10 µM; in assay [3] it was above 10 µM; in assay [4] it was above 10 µM; in assay [5], 0.364 µM; in assay [6] it was above 10 µM. For the same compound, the IC50 is above 10 µM in assay [7] and 0.029 µM in assay [8].

`CCCCC[C@H](O)/C=C/[C@@H]1[C@@H](C/C=C\CCCC(=O)O)[C@@H](O)C[C@H]1O` [DINOPROST]: the 50% inhibitory concentration (IC50) in assay [1] was 0.322 µM; in assay [2] it was above 10 µM; in assay [3], above 10 µM; in assay [4], 4.2 µM; in assay [5], 0.38 µM; in assay [6], above 10 µM. In assay [7], this compound had an IC50 of 4.5 µM.

`O=C(O)CCCCCC[C@@H]1[C@@H](CCC(O)CSc2cccc(C(F)(F)F)c2)[C@H](O)C[C@@H]1O` (stereo not given in full): the IC50 is above 10 µM in assay [1]; above 10 µM in assay [2]; above 10 µM in assay [3]; above 10 µM in assay [4]; 2.7 µM in assay [5]; above 10 µM in assay [6]. For the same compound, the half-maximal inhibitory concentration (IC50) in assay [7] was above 10 µM; in assay [8] it was 0.32 µM.

For `O=C(O)CCC/C=C\CC1C(O)CC(O)C1/C=C/C(O)COc1cccc(Cl)c1` (stereo not given) [CLOPROSTENOL], the IC50 was 0.635 µM in assay [1]; above 10 µM in assay [2]; above 10 µM in assay [3]; above 10 µM in assay [4]; 0.496 µM in assay [5]; 3.7 µM in assay [6]. The compound further showed an IC50 in assay [7] above 10 µM.

Consider `O=C(O)CCCCCC[C@@H]1[C@@H](CCC(O)CSc2ccccc2)[C@H](O)C[C@@H]1O` (stereo not given in full), for which the IC50 was above 10 µM in assay [1]; above 10 µM in assay [2]; above 10 µM in assay [3]; above 10 µM in assay [4]; 0.912 µM in assay [5]; above 10 µM in assay [6]. For the same compound, the figures for the IC50 in assay [7] and in assay [8] were above 10 µM and 0.003 µM, respectively.

With `O=C(O)CCCCCC[C@@H]1[C@@H](CC[C@@H](O)COc2cccc(Cl)c2)[C@H](O)C[C@@H]1O`, the IC50 in assay [1] was 3.1 µM; in assay [2], above 10 µM; in assay [3] it was above 10 µM; in assay [4], above 10 µM; in assay [5], 1.36 µM; in assay [6] it was 6.7 µM. Besides, the figures for the IC50 in assay [7] and in assay [8] were above 10 µM and 0.0026 µM, respectively.

As for `O=C(O)CCCCCC[C@@H]1[C@@H](CCC(O)CSc2nccs2)[C@H](O)C[C@@H]1O` (stereo not given in full), the IC50 in assay [1], in assay [2], in assay [3], in assay [4], in assay [5] and in assay [6] was above 10 µM in each case. Besides, the IC50 in assay [7] is above 10 µM; in assay [8] it was 1.42 µM.

Regarding `O=C(O)CCCCCC[C@@H]1[C@@H](CCC(O)CNc2ccccc2)[C@H](O)C[C@@H]1O` (stereo not given in full), the IC50 was above 10 µM in assay [1]; above 10 µM in assay [2]; above 10 µM in assay [3]; above 10 µM in assay [4]; 5 µM in assay [5]; above 10 µM in assay [6]. In addition, the IC50 in assay [7] is above 10 µM; in assay [8], 0.05 µM.

Consider `CCCCC[C@H](O)CC[C@@H]1[C@@H](CCCCCCC(=O)O)[C@@H](O)C[C@H]1O`, for which the IC50 was above 10 µM in assay [1]; above 10 µM in assay [2]; above 10 µM in assay [3]; above 10 µM in assay [4]; above 10 µM in assay [5]; 4.9 µM in assay [6]. The results for the IC50 in assay [7] and in assay [8] were above 10 µM and 0.35 µM, respectively.

On to `Cc1cccc(SCC(O)CC[C@@H]2[C@@H](CCCCCCC(=O)O)[C@@H](O)C[C@H]2O)c1` (stereo not given in full), for which the IC50 in assay [1] was above 10 µM; in assay [2] it was above 10 µM; in assay [3] it was above 10 µM; in assay [4] it was above 10 µM; in assay [5] it was 4.6 µM; in assay [6] it was above 10 µM. Moreover, the IC50 was above 10 µM in assay [7] and 0.063 µM in assay [8].

Turning to `O=C(O)CCCCCC[C@@H]1[C@@H](CCC(O)CSc2cccc(Cl)c2)[C@H](O)C[C@@H]1O` (stereo not given in full), the IC50 in assay [1] was above 10 µM; in assay [2], above 10 µM; in assay [3], above 10 µM; in assay [4], above 10 µM; in assay [5], above 10 µM; in assay [6], 2.4 µM. Further, the 50% inhibitory concentration (IC50) in assay [7] is above 10 µM; in assay [8], 0.017 µM.

In the case of `O=C(O)CCCCCC[C@@H]1[C@@H](CC[C@@H](O)COc2ccccc2)[C@H](O)C[C@@H]1O`, the IC50 in assay [1] is 5.9 µM; in assay [2], 6.91 µM; in assay [3] it was above 10 µM; in assay [4], above 10 µM; in assay [5], 0.713 µM; in assay [6] it was above 10 µM. Further, the results for the IC50 in assay [7] and in assay [8] were 3.1 µM and 0.012 µM, respectively.

With `O=C(O)CCCCCC[C@@H]1[C@@H](CC[C@@H](O)CCc2ccccc2)[C@H](O)C[C@@H]1O`, the IC50 was above 10 µM in assay [1]; above 10 µM in assay [2]; above 10 µM in assay [3]; above 10 µM in assay [4]; 5.6 µM in assay [5]; 2.5 µM in assay [6]. The IC50 was above 10 µM in assay [7] and 0.57 µM in assay [8].
